In paper PMC8209782 (Bioorganic & medicinal chemistry, 2020):

Assays:
other kallikreins = assay: Protease panel assay; assay type: biochemical, human; details: up to 10 μM
Procedure, shortened: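 Human kallikreins in a 23-protease panel run by a contract lab, with enzyme conditions tabulated in the supplement. […] Fluorogenic AMC peptide substrates; fluorescence increase followed as a time course. The initial linear slope (signal/min) was used to derive IC50.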

HNE = molecular target: T1, HNE (Homo sapiens, UniProt P08246); assay: In vitro HNE enzyme assay with pNa substrate; assay type: biochemical
T1 sequence (P08246 30-267): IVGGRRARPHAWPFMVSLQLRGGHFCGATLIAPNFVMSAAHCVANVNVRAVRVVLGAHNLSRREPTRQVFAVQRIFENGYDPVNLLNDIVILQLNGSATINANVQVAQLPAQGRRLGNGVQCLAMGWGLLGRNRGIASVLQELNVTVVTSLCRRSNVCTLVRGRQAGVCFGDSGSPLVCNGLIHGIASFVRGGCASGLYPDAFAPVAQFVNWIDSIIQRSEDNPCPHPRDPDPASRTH

In the case of `C/C=C1\NC(=O)[C@@H](NC(=O)[C@@H](NC(=O)[C@H](C)NC(=O)C/C(C)=C/Cl)[C@@H](C)CC)[C@@H](C)OC(=O)[C@H](C(C)C)NC(=O)[C@H](Cc2ccc(O)cc2)N(C)C(=O)[C@H](Cc2ccccc2)N2C(=O)[C@H](CC[C@H]2O)NC1=O` [Tutuilamide A], the “effect on other kallikreins (selectivity profiling)” value (other kallikreins) was “without affecting” and the “fold less active than lyngbyastatin 7 against HNE” value (HNE) was 1.5 fold.
